PubChem BioAssay AID624176 (Southern Research Specialized Biocontainment Screening …, 2012)
Calls of active or inactive are those of the source.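 The calls were made as follows: active = inhibition of 30% or more at any tested concentration; inactive = the rest.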

Molecular target: Aminopeptidase N (Plasmodium falciparum (isolate 3D7)) (UniProt O96935)
Test: PfM1AAP inhibitors, counter-screen enzyme, dose response, counter-screen for PfM18AAP inhibitor project, biochemical, QFRET fluorogenic substrate, set 3 (AID 624176)
Conditions: recombinant PfM1AAP, H-Leu-NHMec fluorogenic cleavage
Summary of the method: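 Material: purified recombinant Plasmodium falciparum M1 alanyl aminopeptidase (PfM1AAP); Amount: enzyme 5 µg/mL; Replicates: each concentration tested in triplicate; Measure: IC50 from constrained four-parameter fit; Doses: ten concentrations, twofold dilution steps, highest 100 µM; Timing: reaction 90 min, room temperature; Buffer or medium: Tris-HCl pH 7.5 plus CoCl2; Signal: NHMec fluorescence at 370/460 nm.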

Chain of Aminopeptidase N (Plasmodium falciparum (isolate 3D7)) (O96935 whole entry, looked up): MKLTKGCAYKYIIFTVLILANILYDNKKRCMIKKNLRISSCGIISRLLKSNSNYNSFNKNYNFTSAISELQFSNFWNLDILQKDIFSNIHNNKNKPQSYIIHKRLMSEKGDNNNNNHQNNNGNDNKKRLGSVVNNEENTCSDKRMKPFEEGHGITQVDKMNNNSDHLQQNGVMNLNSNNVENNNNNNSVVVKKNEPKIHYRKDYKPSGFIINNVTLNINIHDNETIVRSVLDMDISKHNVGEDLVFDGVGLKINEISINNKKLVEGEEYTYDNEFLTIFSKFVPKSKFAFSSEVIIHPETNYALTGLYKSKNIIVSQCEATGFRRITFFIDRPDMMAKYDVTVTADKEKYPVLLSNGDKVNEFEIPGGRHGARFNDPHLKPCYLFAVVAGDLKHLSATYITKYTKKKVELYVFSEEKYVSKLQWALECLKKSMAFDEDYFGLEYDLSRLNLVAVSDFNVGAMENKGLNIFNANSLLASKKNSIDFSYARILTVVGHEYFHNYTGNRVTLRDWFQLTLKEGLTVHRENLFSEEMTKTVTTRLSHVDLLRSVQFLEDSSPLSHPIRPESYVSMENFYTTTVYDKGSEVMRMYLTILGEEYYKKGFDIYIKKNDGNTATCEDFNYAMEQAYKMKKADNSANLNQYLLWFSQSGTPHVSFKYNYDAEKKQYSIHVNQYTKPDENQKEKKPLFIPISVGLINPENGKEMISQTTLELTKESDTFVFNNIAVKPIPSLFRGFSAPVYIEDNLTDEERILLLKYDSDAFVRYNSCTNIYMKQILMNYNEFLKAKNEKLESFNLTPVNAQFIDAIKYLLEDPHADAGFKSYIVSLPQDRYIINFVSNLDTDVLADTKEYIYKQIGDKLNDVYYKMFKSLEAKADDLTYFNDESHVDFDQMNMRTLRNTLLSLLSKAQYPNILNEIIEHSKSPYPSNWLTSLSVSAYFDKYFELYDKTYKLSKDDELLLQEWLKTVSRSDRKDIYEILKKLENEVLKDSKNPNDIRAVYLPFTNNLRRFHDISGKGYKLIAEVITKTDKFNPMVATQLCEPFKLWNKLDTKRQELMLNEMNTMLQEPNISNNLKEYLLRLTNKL

| IC50 | Structure (SMILES) |
| --- | --- |
| 74.6 µM | Oc1ccc(CCNc2ccnc3cc(Cl)ccc23)cc1O |
| 105 µM | Cc1cccc2c(NCCc3ccc(O)c(O)c3)ccnc12 |
| 47.2 µM | Oc1ccc(C2CCN(c3ccnc4ccccc34)C2)cc1O (stereo not given) |
| 74.6 µM | Oc1ccc(C2CCN(c3ccnc4ccccc34)CC2)cc1O |
| 75.4 µM | CN(CCc1ccc(O)c(O)c1)c1ccnc2cc(Cl)ccc12 |
| 101 µM | CCN(CCc1ccc(O)c(O)c1)c1c2ccccc2nc2ccccc12 |
| 56.4 µM | Oc1cccc(CCNc2ccnc3ccccc23)c1O |
| 101 µM | Cc1cc(N(C)CCc2ccc(O)c(O)c2)c2ccccc2n1 |
| 61.3 µM | CN(CCc1ccc(O)c(O)c1)c1ncnc2ccccc12 |
| 83.2 µM | CN(CCc1ccc(O)c(O)c1)c1ccnc2c(F)cccc12 |

Same assay, conditions: recombinant PfM1AAP, H-Leu-NHMec fluorogenic cleavage; at 100 µM (top of the series)

| Structure (SMILES) | inhibition |
| --- | --- |
| COc1ccc(C2CCN(c3ccnc4ccccc34)CC2)cc1OC | inactive |
| Nc1c2ccccc2nc2ccccc12 | inactive |
| Clc1c2c(nc3ccccc13)CCCC2 | inactive |
| CCOc1ccc2nccc(N(C)CCc3ccc(OC)c(OC)c3)c2c1 | inactive |
| COc1cc(Br)c(CCNc2ccnc3ccccc23)cc1OC | inactive |
| COc1ccc(CCNC(=O)c2cc(C)ccc2N)cc1OC | inactive |
| COc1ccc(CCN(C)c2ccnc3c(C)cccc23)cc1OC | inactive |
| COc1ccc(CCN(C)c2ccnc3cc(Cl)ccc23)cc1OC | inactive |
| COc1ccc(C2CCN(c3ccnc4ccccc34)C2)cc1OC (stereo not given) | inactive |
| COc1ccc(CCN(C)c2ccnc3c(F)cccc23)cc1OC | inactive |

Results, then the compound that gave them:

| inhibition | Structure (SMILES) |
| --- | --- |
| inactive | CCN(CCc1ccc(OC)c(OC)c1)c1c2ccccc2nc2ccccc12 |
| inactive | COc1cc(Br)c(CCNc2c3ccccc3nc3ccccc23)cc1OC |
| inactive | COc1ccc(CCNc2ccnc3c(F)cccc23)cc1OC |
| inactive | COc1ccc(CCN(C)c2cc(C)nc3ccccc23)cc1OC |
| inactive | COc1ccc(CCNc2c3c(nc4ccc(C)cc24)CCCC3)cc1OC |
| inactive | COc1ccc(CCN(C)c2ncnc3ccccc23)cc1OC |
| inactive | COc1ccc(CCNc2ncnc3ccccc23)cc1OC |
| inactive | COc1ccc(CCNc2ccnc3cc(Cl)ccc23)cc1OC |
| inactive | COc1ccc(CCN(C)c2c3ccccc3nc3ccccc23)cc1OC |
| inactive | COc1cc(Br)c(CCNc2c3c(nc4ccccc24)CCCC3)cc1OC |
| inactive | COc1ccc(CCNc2ccnc3c(C)cccc23)cc1OC |
| inactive | COc1ccc(CCNc2cc(C)nc3ccccc23)cc1OC |
| inactive | COc1ccc(CCCN(C)c2c3ccccc3nc3ccccc23)cc1OC |
| inactive | COc1ccc(CCCNc2c3c(nc4ccccc24)CCCC3)cc1OC |
| inactive | CCOc1ccc2nccc(NCCc3ccc(OC)c(OC)c3)c2c1 |
